SIAE inh: human SIAE inhibitors, primary screen, biochemical, fluorescence polarization, FP-Rh probe, 1536-well HTS | inhibition, % at 9.66 µM | Sialate O-acetylesterase (Homo sapiens), Q9HAT2 | 370,000 tested, 0.69% active | SIAE FP-Rh probe binding | AID 1053197, 2014;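 active = inhibition above a cutoff: mean of compounds within the control limits plus 3 SD of those, cut at about 17% in these data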
MBD2 inh: inhibitors of MBD2 binding to methylated DNA, primary screen, biochemical, TR-FRET, DNA-binding domain, human; Methyl-CpG-binding domain protein 2 (Homo sapiens), Q9UBB5; MBD2 binding to methylated oligonucleotide; inhibition, % at 4.4 µM; 370,000 tested, 0.31% active; in the data active = inhibition above about 13%
UHRF1 MBD2 ctr: UHRF1 methylated DNA binding inhibitors, primary screen, counter-screen for MBD2 inhibitor project, biochemical, TR-FRET, human UHRF1, single concentration | UHRF1 binding to methylated oligo | 370,000 tested, 0.75% active | AID 687016, 2013 | inhibition, % at 4.4 µM | E3 ubiquitin-protein ligase UHRF1 (Homo sapiens), Q96T88; in the data active = inhibition above about 21%;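 note: UHRF1 SRA domain binding a hemimethylated CpG hairpin DNA probe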
TDP2 inh: human TDP2 enzyme inhibitors, primary screen, biochemical, epi absorbance, recombinant enzyme. Tyrosyl-DNA phosphodiesterase 2 (Homo sapiens), O95551. T5PNP hydrolysis, p-nitrophenol absorbance 415 nm. inhibition, % at 12.8 µM. 370,000 tested, 0.34% active;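 active = inhibition above the mean of all tested compounds plus 3 SD, set per campaign, cut at about 25% in these data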
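Material: recombinant human TDP2; quantity: TDP2 enzyme at 120 nM final; medium: Tris-HCl pH 7.5 with MgCl2; compound: single concentration, 12.8 µM nominal, with 1% DMSO; incubation: 2 h enzyme incubation at 37 °C; signal: epi absorbance; measure: percent inhibition; benchmarks: high control without enzyme, low control DMSO plus TDP2; repeats: singlicate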
PRMT1 FP inh: PRMT1 methyltransferase inhibitors, primary screen, biochemical, fluorescence polarization | Protein arginine N-methyltransferase 1 (Homo sapiens), Q99873 | recombinant PRMT1, activity-based probe fluorescence polarization | inhibition, % at 2.79 µM | 370,000 tested, 1.3% active | AID 652257, 2013;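 active = inhibition above about 21% made by adding two undisclosed values, limit read from the data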
Target sequence (Q99873 whole entry, looked up): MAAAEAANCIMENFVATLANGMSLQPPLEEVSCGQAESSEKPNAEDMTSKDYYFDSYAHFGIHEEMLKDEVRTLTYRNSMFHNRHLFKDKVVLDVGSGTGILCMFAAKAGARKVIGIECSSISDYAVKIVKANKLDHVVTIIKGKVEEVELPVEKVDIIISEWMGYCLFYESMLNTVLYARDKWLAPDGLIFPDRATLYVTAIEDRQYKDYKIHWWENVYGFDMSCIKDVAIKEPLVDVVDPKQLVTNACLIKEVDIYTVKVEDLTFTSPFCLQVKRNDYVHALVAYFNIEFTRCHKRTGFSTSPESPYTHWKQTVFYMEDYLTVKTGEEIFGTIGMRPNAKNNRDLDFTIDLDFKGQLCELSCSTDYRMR
LEDGF integ inh: blockers of LEDGF/p75-dependent integrase strand transfer – biochemical, TR-FRET, high throughput, primary screen | inhibition, % at 3.7 µM | 370,000 tested, 0.64% active | TR-FRET IN-LEDGF/p75 DNA integration, Eu/Cy5 | HIV-1 integrase (with human LEDGF/p75) | AID 743269, 2014;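 active = inhibition above the screen-wide mean plus 3 SD, cut at about 13% in these data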;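 note: signal is the Cy5 over europium emission ratio at 671 and 618 nm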
SIAE confirm: human SIAE inhibitors, retest, confirmation, biochemical, fluorescence polarization, FP-Rh probe, triplicate | SIAE FP-Rh activity-based probe | inhibition, % at 9.66 µM | shares compounds with SIAE inh | AID 1117263, 2014 | 2,300 tested, 13% active;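 active = mean inhibition of the replicates above the hit cutoff set in the primary screen, cut at about 17% in these data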;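 note: inhibitors lower polarization as more probe stays unbound to SIAE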
Hits are given with their value; – = inactive; · = no result given. In the library only some 3.3% were active in any assay of this set; here they are far more common.

SMILES	SIAE inh	MBD2 inh	UHRF1 MBD2 ctr	TDP2 inh	PRMT1 FP inh	LEDGF integ inh	SIAE confirm
Cc1ccc(S(=O)(=O)Oc2ccccc2/C=N/N=C(N)N)cc1	21.4	–	–	–	–	–	–
c1ccn(-c2ccc(-c3noc(CCc4ccncc4)n3)cc2)c1	–	–	–	–	–	–	·
COc1cccc(NC(=O)C2CCCN2C(=O)Nc2ccccc2)c1 (stereo not drawn)	–	–	–	–	–	–	·
CC(=O)N1CCCN(S(=O)(=O)c2ccc3c(c2)n(C)c(=O)c(=O)n3C)CC1	–	–	–	–	–	–	·
O=C(CCC(=O)Nc1cccc(Cl)c1)N/N=C/c1cc([N+](=O)[O-])ccc1O	17.7	–	–	–	–	–	–
Cc1ccc(C)c(-n2[nH]c3c4c(ccc3c2=O)C(=O)c2ccccc2C4=O)c1	–	–	–	–	–	–	·
CCCCOCCCNC(=O)C[C@H]1C[C@@]2(C(=O)OC)C(=C[C@H](C(C)C)O[C@@H]2C2CC2)N(Cc2ccc3c(c2)OCO3)C1=O	–	–	–	–	–	–	·
CC(C)Cc1nnc(NS(=O)(=O)c2ccc(Cl)cc2)s1	27	–	–	–	–	–	–
Cc1cc(NS(=O)(=O)c2ccc(NC(=O)CSc3nnc(SCc4ccc(Cl)cc4)s3)cc2)nc(C)n1	–	–	–	–	–	–	·
Cc1ccc(OCC(=O)Nc2ccc3c(c2)nc(CCN2CCN(c4ccccn4)CC2)n3C)cc1	–	–	–	–	–	–	·
NC(=O)c1ncn([C@@H]2O[C@H](C(=O)N3CCCN(Cc4ccccc4F)CC3)[C@@H](O)[C@H]2O)n1	80	–	–	–	–	–	88
Cc1c(C(=O)N/N=C/c2ccc(-c3ccccc3[N+](=O)[O-])o2)sc(N)c1C#N	26	–	–	–	–	–	–
CCOc1ccc(Nc2ccc([N+](=O)[O-])c3nonc23)cc1	–	–	–	–	–	–	·
COc1cc(/C=N\NC(=O)c2ccc(Cn3cc(Br)c([N+](=O)[O-])n3)o2)cc(OC)c1O	17	–	–	–	–	–	–
Cc1nc2ccccc2c(=O)n1/N=C/c1ccccc1O	–	–	–	–	–	–	·
O=C(N/N=C\c1c(O)ccc2ccccc12)c1ccc(O)cc1	27.2	–	–	–	–	–	–
Cc1c(NC(=O)C2CCCN(S(=O)(=O)c3ccc(F)cc3)C2)c(=O)n(-c2ccccc2)n1C (stereo not drawn)	–	–	–	–	–	–	·
N#Cc1[nH]nc2nc[nH]c(=O)c12	–	–	–	–	–	–	·
Cc1cc(C)n2nc(SCc3nnc(-c4ccccc4Br)o3)nc2n1	22	–	–	–	–	–	–
O=C(NCc1cccc(CNC(=O)C(=O)NCC2CCCO2)c1)C(=O)NCC1CCCO1 (stereo not drawn)	–	–	–	–	–	–	·
COC(=O)C1=C(NC(=O)COc2ccc(Cl)cc2Cl)CCS1	20	–	–	–	–	–	–
CCN(CC)C(=O)CC[C@@H]1CC[C@]2(CCCN(S(C)(=O)=O)C2)O1	–	–	–	–	–	–	·
CCC[C@H]1[C@@H](N(C)Cc2cccs2)CC[C@@]23CCCN2C(=O)CCC[C@@H]13	–	–	–	–	–	–	·
CC1Cc2nc(SCC(=O)NCC3CCCO3)n(C)c(=O)c2S1 (stereo not drawn)	20	–	–	–	–	–	–
O=C(O)c1ccccc1C(=O)c1ccc(-c2ccccc2)cc1	–	–	–	–	–	–	·
SMILES	SIAE inh	MBD2 inh	UHRF1 MBD2 ctr	TDP2 inh	PRMT1 FP inh	LEDGF integ inh	SIAE confirm
COC(=O)c1cc(-c2ccc(C(C)=O)cc2)c(=O)n2c1CCC2	–	–	–	–	–	–	·
C=CC(=O)Nc1cccc(Oc2nc(Nc3ccc(N4CCN(C)CC4)cc3OC)ncc2Cl)c1	20	–	–	–	–	–	–
Cc1ccccc1Cn1cc(CN2[C@H](C)COc3cc(Br)ccc3S2(=O)=O)nn1	–	–	–	–	–	–	·
CCCCn1c(N)c(N(C(=O)CSc2nnnn2-c2ccccc2)C2CCCC2)c(=O)[nH]c1=O	21.9	–	–	–	–	–	–
COc1cc(NC(=O)[C@H]2O[C@@H](n3ccc(N)nc3=O)[C@H](O)[C@@H]2O)cc(OC)c1OC	26	–	43	–	–	–	20
Cc1[nH]c2ccccc2c1/C=N/Nc1nc(Nc2ccccc2)nc(N2CCOCC2)n1	31.8	–	–	–	–	–	–
CCN1CCN(CCC(=O)Nc2cc(OC)ccc2OC)CC1	20	–	–	–	–	–	–
Cn1c(SCC(=O)N/N=C/C=C\c2ccco2)nc2ccccc21	–	–	–	–	–	–	·
C=CCN=C1NC(c2cccc(F)c2)C(C(=O)OC)=C(C)N1Cc1cccc(C(F)(F)F)c1 (stereo not drawn)	–	–	–	–	–	–	·
CC(=O)NC(c1ccc(Cl)cc1)c1ccc2cccnc2c1O (stereo not drawn)	17	–	–	–	–	–	–
CCOc1ccc(NC(=O)C/C(C)=N/NC(=O)c2cnccn2)cc1	20	–	–	–	–	–	–
Clc1ccc(-n2c(SCc3cccc4ccccc34)nnc2-c2ccccn2)cc1	–	–	–	–	–	–	·
CN(Cc1cnn(-c2ccc(F)cc2)c1)C(=O)[C@H]1O[C@@H](n2cnc3c(N)ncnc32)[C@H](O)[C@@H]1O	41	–	–	–	–	–	45
Fc1cccc(NC(=S)N2CCn3cccc3C2c2cccnc2)c1 (stereo not drawn)	25	–	–	–	–	–	–
CC(C)C(=O)c1cn(CC(=O)O)c2ccccc12	19	–	–	–	–	–	–
Cc1cccc(NC(=O)CSc2ncnc3sc4c(c23)CCCC4)c1	–	–	–	–	–	–	·
O=C(NC(=S)NNC(=O)c1cccs1)c1ccco1	19	–	–	–	–	–	–
CSc1ccc(C(=S)N2CCN(C)CC2)cc1	–	–	–	–	–	–	·
